# Screening data deposited in PubChem BioAssay by several laboratories.
# Rows were chosen to be rich in hits. Some 1.8% of all compounds tested hit in one or more screens of this group.
# DDE Tn6 FP inh – inhibitors of Tn6 peptide binding to fibrin DD(E), primary screen, biochemical, fluorescence polarization, human fibrin, Tn6 probe. Fibrinogen beta chain (Homo sapiens), P02675. Fibrin DD(E) TRITC-Tn6 fluorescence polarization displacement. inhibition, % at 8.3 µM. 0.21% of 370,000 active. AID 720509, 2013;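 active = inhibition above a per-campaign cutoff: mean of compounds within control limits plus 3 SD, cut at about 15% in these data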;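 note: 0% = median of all compound wells on the plate and 100% = blocking peptide control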
# Tn7 DDE FP – inhibitors of Tn7 peptide binding to fibrin DD(E), primary screen, biochemical, fluorescence polarization, human fibrin, Tn7 probe. Fibrinogen beta chain (Homo sapiens), P02675. FP displacement of FITC-Tn7 peptide from fibrin DD(E); 0% = median of compound wells per plate. inhibition, % at 8.3 µM. 0.13% of 370,000 active. AID 720508, 2013;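 active = inhibition above the mean of compounds falling within the control limits plus 3 SD of them, cut at about 14% in these data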;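 note: 0% = plate median of compound wells and 100% = 10 µM Aha-Tn7 peptide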
#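 Assay system: human fibrin DD(E). Input: DD(E) 2 µM final. Medium: Tris buffer with calcium and detergent, pH 7.8. Compound dosing: single point at 8.3 µM. Timing: 10 min plus 3 h, room temperature. Technique: fluorescence polarization of the labelled Tn7 tracer. Read-out: percent inhibition. Replicates: singlicate testing.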
# ARNT-TACC3 inh – disruptors of ARNT/TACC3 protein interaction, primary screen, biochemical, AlphaScreen, single concentration; AlphaScreen His-ARNT PAS-B/GST-TACC3 binding, luminescence; TACC3 fragment carries E629A point mutation; inhibition, % at 9.99 µM; 0.66% of 390,000 active; AID 623870, 2012;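 active = mean inhibition of replicates at least 50% and at least half of replicates each reaching 50%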;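 note: 0% = complete ARNT plus TACC3 wells and 100% = ARNT alone without TACC3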
# GRK2 aptamer HTS – compounds blocking aptamer binding on GRK2 – biochemical, human GRK2, bead flow cytometry, HTS, primary screen; FAM-aptamer displacement from GRK2; inhibition of aptamer binding, % at 10 µM; 0.59% of 330,000 active;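 active = inhibition of aptamer binding above 40%, roughly 3 SD of noise, on plates passing a quality check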;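 note: median bead fluorescence of bound FAM aptamer so fluorescent compounds give negative values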
# Target sequence (P25098 whole entry, looked up): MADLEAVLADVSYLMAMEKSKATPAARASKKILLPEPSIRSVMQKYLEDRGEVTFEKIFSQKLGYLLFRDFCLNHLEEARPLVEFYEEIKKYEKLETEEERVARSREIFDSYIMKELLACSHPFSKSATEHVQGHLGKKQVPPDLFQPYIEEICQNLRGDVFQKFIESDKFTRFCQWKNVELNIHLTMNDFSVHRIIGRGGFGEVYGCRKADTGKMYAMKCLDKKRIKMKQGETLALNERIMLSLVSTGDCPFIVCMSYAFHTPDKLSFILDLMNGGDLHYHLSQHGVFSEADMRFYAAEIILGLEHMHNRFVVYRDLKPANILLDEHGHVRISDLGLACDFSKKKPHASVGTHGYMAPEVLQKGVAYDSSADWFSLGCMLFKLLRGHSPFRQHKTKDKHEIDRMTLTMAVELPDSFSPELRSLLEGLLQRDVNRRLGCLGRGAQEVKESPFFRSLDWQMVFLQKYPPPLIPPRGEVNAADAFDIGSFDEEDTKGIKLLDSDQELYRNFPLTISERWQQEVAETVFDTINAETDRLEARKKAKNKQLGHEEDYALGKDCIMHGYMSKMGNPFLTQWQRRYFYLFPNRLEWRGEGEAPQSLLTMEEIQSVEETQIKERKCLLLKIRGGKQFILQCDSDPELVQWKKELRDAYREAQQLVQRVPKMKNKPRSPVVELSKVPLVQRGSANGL
# CAL PDZ FP-1 – untagged CAL PDZ binding inhibitors, primary screen, biochemical, fluorescence polarization, HTS; AID 602252, 2012; 0.92% of 300,000 active; purified CAL PDZ, TMR-peptide fluorescence polarization, 1 h; Golgi-associated PDZ and coiled-coil motif-containing protein (Homo sapiens), Q9HD26; inhibition, % at 24.9 µM;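 active = mean inhibition of at least 30% with at least half of replicates also reaching 30%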;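 note: 0% = DMSO neutral control and 100% = excess unlabeled competitor peptide PRC23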
# CAL PDZ FP-2 – CAL PDZ peptide-binding inhibitors, primary screen, biochemical, fluorescence polarization, Cer-tagged CAL PDZ, HTS; Golgi-associated PDZ and coiled-coil motif-containing protein (Homo sapiens), Q9HD26; purified CAL PDZ, TMR-peptide fluorescence polarization, 1 h; inhibition, % at 20 µM; 0.02% of 330,000 active; AID 504414, 2011;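 active = highest replicate inhibition of at least 40%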;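 note: plate controls were DMSO neutral control wells for no effect and unlabeled competitor peptide control wells for full effect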
#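 Assay system – tagged CAL PDZ protein CerCALP, purified · Timing – 1 h at RT · Compound – single point, 20 µM · Measured by – fluorescence polarization from S- and P-plane intensities, G-factor corrected · Evaluation – inhibition from polarization loss · Probe or stimulus – TMR reporter peptide T*-PRC34 · Buffer or medium – pH 7.4 phosphate-saline buffer, reducing agent, detergent, IgG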
# Tn7 DDE conf – inhibitors of Tn7 peptide binding to fibrin DD(E), confirmation, biochemical, fluorescence polarization, human fibrin, Tn7 probe. shares compounds with Tn7 DDE FP. FP displacement of TRITC-Tn7 peptide from DD(E); 0% set at plate's compound-well median. inhibition, % at 8.3 µM. 5% of 460 active. AID 720628, 2013;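 active = inhibition above the campaign cutoff, the mean of compounds within control limits plus 3 SD, cut at about 14% in these data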;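 note: 100% = median FP of high control wells holding Aha-Tn7 inhibitor peptide; displacers lower polarization since freed probe rises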
# Tn7 DDE ctr – DD(E)-Tn7 binding inhibition, counter-screen. fibrin DD(E), TRITC-Tn7 probe displacement, fluorescence polarization. shares compounds with Tn7 DDE FP. AID 720633. 3% of 460 active. inhibition, % at 8.3 µM;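 active = inhibition above the cutoff, the mean of compounds lying between the control bounds plus 3 SD of those compounds, cut at about 17% in these data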;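 note: 0% = median of compound sample wells and 100% = excess unlabeled Aha-Tn7 peptide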
# Numbers without * were called inactive; x = no result shown.
SMILES,DDE Tn6 FP inh,Tn7 DDE FP,ARNT-TACC3 inh,GRK2 aptamer HTS,CAL PDZ FP-1,CAL PDZ FP-2,Tn7 DDE conf,Tn7 DDE ctr
C=CCn1cc(/C=N/N2C(=O)C3C4C=CC(C4)C3C2=O)c2ccccc21 (stereo not drawn),-2,1,-4,0,-2,-2,x,x
COc1ccc(C(=O)Nc2ccc3c(c2)C(=O)N(C)C[C@H](OC)[C@@H](C)CN(C)[C@@H](C)CO3)cc1,x,x,-1,x,x,x,x,x
COc1ccc(S(=O)(=O)N2CC[C@@H]3[C@H]2c2cc(-c4ccccc4F)ccc2N[C@@H]3CO)cc1,x,x,-11,x,x,x,x,x
Cc1cccc(NC(=O)c2ccc(C(=O)c3ccccc3)cc2)n1,-3,20*,-11,0,-1,-2,5,-1
Cc1ccc(NC(=O)C2CC(O)CN2C(=O)OCc2ccccc2)cc1C (stereo not drawn),5,15*,-2,x,x,0,7,3
CC(=O)c1ccccc1NC(=O)CCCNC(=O)c1ccc(Cl)cc1,9,15*,-3,0,-3,-1,10,3
CO[C@H]1CN(C)C(=O)c2cc(NC(=O)c3ccccc3)ccc2OC[C@H](C)N(C(=O)C2CC2)C[C@H]1C,x,x,5,x,x,x,x,x
Cc1noc(C)c1S(=O)(=O)Nc1ccc2c(c1)C(=O)N([C@@H](C)CO)C[C@H](C)[C@@H](CN(C)Cc1ccc(C(F)(F)F)cc1)OCCCC[C@H](C)O2,-4,14*,-2,x,x,x,3,2
COC(=O)/C=C/C(=O)Nc1cccc(C(F)(F)F)c1,3,14*,-5,0,0,-1,-2,-3
O=C(Cn1nc(C(=O)O)c2ccccc2c1=O)Nc1cc(C(F)(F)F)ccc1-n1cncn1,5,15*,-8,3,-2,-1,-3,-6
O=C(NCC(=O)N1CCN(c2ccccc2)CC1)c1ccco1,-10,-2,x,1,0,-2,x,x
C[C@@H]1CN([C@H](C)CO)C(=O)c2cc(NC(=O)CCC(F)(F)F)ccc2O[C@@H]1CN(C)C(=O)Nc1cccc2ccccc12,x,x,7,x,x,x,x,x
COc1ccc(S(=O)(=O)Nc2ccc3c(c2)C(=O)N([C@H](C)CO)C[C@H](C)[C@@H](CN(C)CC2CCCCC2)OCCCC[C@H](C)O3)cc1,x,x,-12,x,x,x,x,x
CCOC(=O)C1=C(C)Nc2ccccc2N/C1=N\S(=O)(=O)c1cccc(Cl)c1,0,16*,-5,0,-3,0,7,-1
CCCCn1c2nc3ccccc3nc2c2c(=N)oc(C)nc21,-6,9,0,x,-2,-2,x,x
C=CC(=O)NC1CCCCN(CC)C1=O (stereo not drawn),-5,-6,x,x,x,x,x,x
COc1ccc(-c2ccc(C(=O)NC3CCCCC3)c3occc23)c(C)c1,4,16*,x,x,x,x,10,6
O=C(CCCOc1ccc(Cl)cc1)N1CCCCCC1,3,14*,-8,0,-1,0,8,4
CCc1ccccc1NC(=S)NC1CC2CCC(C1)N2Cc1ccc(F)cc1 (stereo not drawn),-11,14*,7,2,-3,-7,-3,-11
Cc1ccccc1S(=O)(=O)N1[C@@H]2c3cccc(=O)n3C[C@H]1[C@H](CO)[C@H]2C(=O)N1CCOCC1,x,x,-6,x,x,x,x,x
Cc1[nH]c2c(C)cccc2c(=O)c1CN1CCCCCC1,4,16*,2,0,-2,-2,5,4
C[C@H]1CN([C@@H](C)CO)C(=O)Cc2cc(NS(=O)(=O)c3ccc(Cl)cc3)ccc2O[C@@H]1CN(C)C,x,x,-15,x,x,x,x,x
O=C(C(=Cc1ccccc1)c1ccccc1)c1ccccc1,10,16*,x,x,x,x,0,-1
Cc1cc(NS(=O)(=O)c2ccc(NC(=O)Cc3ccc([N+](=O)[O-])cc3)cc2)no1,4,14*,13,1,0,-3,0,-2
Cc1cccc(Nc2n[nH]c(=S)s2)c1C,4,-2,2,3,-4,-1,x,x
SMILES,DDE Tn6 FP inh,Tn7 DDE FP,ARNT-TACC3 inh,GRK2 aptamer HTS,CAL PDZ FP-1,CAL PDZ FP-2,Tn7 DDE conf,Tn7 DDE ctr
Cc1cc(=O)oc(C)c1C(=O)NCCNC(=O)c1c(C)cc(=O)oc1C,-3,5,-4,2,-1,0,x,x
CC(C)CC1c2[nH]c3ccccc3c2CCN1C(=O)CCC(=O)N(C)C (stereo not drawn),0,15*,-1,3,-4,-2,3,2
C[C@@H]1CCCCO[C@@H](CN(C)S(C)(=O)=O)[C@H](C)CN([C@H](C)CO)C(=O)c2cc(NC(=O)c3ccccc3)ccc2O1,x,x,-2,x,x,x,x,x
O=C(Cn1nnc(-c2ccc(F)cc2)n1)Nc1ccc2c(c1)OCCO2,10,15*,-3,1,4,0,-5,-6
COc1ccc(N2C(=O)NC3CC2(C)Oc2ccccc23)cc1 (stereo not drawn),-4,16*,-5,0,-2,0,1,3
O=C(NC(=S)NC1CCSC1=O)c1ccccc1 (stereo not drawn),-3,2,-2,0,-3,-3,x,x
C[C@@H]1CCCCO[C@H](CN(C)S(=O)(=O)c2ccc(Cl)cc2)[C@H](C)CN([C@@H](C)CO)C(=O)c2cc(NC(=O)C3CCCCC3)ccc2O1,x,x,-8,x,x,x,x,x
CCOC(=O)N1CCN(Cc2nc(-c3ccc(Cl)cc3)no2)CC1,-1,15*,-7,1,-4,x,6,-10
CO[C@@H]1CN(C)C(=O)c2ccc(NC(=O)C3CCCC3)cc2OC[C@@H](C)N(C(C)=O)C[C@H]1C,x,x,21,x,x,x,x,x
CC1=C(C(=O)OC(C)C)C(c2ccc3c(c2)OCO3)NC(=O)N1 (stereo not drawn),-6,16*,0,2,x,1,3,-1
O=C(N/N=C/c1ccc2c(c1)OCO2)c1ccc2c(c1)OCCO2,1,-3,-2,0,1,-3,x,x
